Assay results reported in ChEMBL document CHEMBL4706642, “Discovery of a Potent Dual Inhibitor of Acetylcholinesterase and Butyrylcholinesterase with Antioxidant Activity that Alleviates Alzheimer-like Pathology in Old APP/PS1 Mice” (J Med Chem, 2021).
Calls of active or inactive are those of the source.

Tests used:
[1] = target: Beta-secretase 1 (Homo sapiens) (UniProt P56817); experiment: Inhibition of recombinant human BACE-1 at 1 uM using methoxycoumarin-Ser-Glu-Val-Asn-Leu-Asp-Ala-Glu-Phe-Lys-dinitrophenyl as substrate preincubated for 1 hr followed by substrate addition and measured after 15 mins by fluorescence based assay relative to control; conditions: time 75.0 min
[2] = Antioxidant activity assessed as DPPH radical scavenging activity incubated for 30 mins under dark condition by UV-Vis spectrophotometric analysis; type: functional
[3] = Selectivity index, ratio of IC50 for human serum BChE using butyrylthiocholineiodide as substrate to IC50 for recombinant human AChE using acetylthiocholine iodide as substrate
How it was run: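 Ellman spectrophotometric assay in 0.1 M phosphate buffer, pH 8.0, with 340 μM DTNB. Enzyme was 0.02 U/mL human recombinant AChE or human serum BChE. […] Then 550 μM ATCh or BTCh was added, and A412 was followed for 210 s. Non-enzymatic hydrolysis was corrected. IC50 came from a % inhibition vs log[I] regression. Selectivity = IC50 hBChE/IC50 hAChE. Mean ± SEM of ≥2 experiments, each in duplicate/triplicate.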

Cholinesterase [4] = target: T1, Cholinesterase (Homo sapiens, UniProt P06276); experiment: Inhibition of human serum BChE using butyrylthiocholineiodide as substrate preincubated for 20 mins followed by substrate addition by Ellman's method; type: cell-free
How it was run: (§1)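 Enzyme was 0.02 U/mL human recombinant AChE or human serum BChE. Non-enzymatic hydrolysis was corrected. IC50 came from a % inhibition vs log[I] regression. Selectivity = IC50 hBChE/IC50 hAChE. Mean ± SEM of ≥2 experiments, each in duplicate/triplicate.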

[5] = Permeability of the compound in PBS/EtOH buffer (70:30) by PAMPA-BBB assay; type: ADME; conditions: read-out: permeability
How it was run: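 PAMPA-BBB permeability, reported as Pe in 10⁻⁶ cm s⁻¹, with CNS+ defined as Pe > 5.1. Mean ± SD of three experiments, each in triplicate.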

Acetylcholinesterase = Acetylcholinesterase (Homo sapiens, UniProt P22303); experiment: Inhibition of recombinant human AChE using acetylthiocholineiodide as substrate preincubated for 20 mins followed by substrate addition by Ellman's method; how it was run: as §1
[6] = target: Acetylcholinesterase (Electrophorus electricus) (UniProt O42275); experiment: Displacement of propidium iodide from PAS-region of electric eel AChE assessed as decrease in fluorescence intensity at 4 to 92 uM by spectrofluorimetric analysis relative to control; parameters: scale not given: the % may be the effect or the level left; conditions: dose 4-92 µM
How it was run: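 Back-titration fluorescence assay using electric eel AChE (type VI-S). Inhibitor was added in successive aliquots from a MeOH stock. Emission was read at 602 nm with excitation at 535 nm, after subtracting blanks. […] Three independent experiments.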

Cholinesterase [7] = target: T1, Cholinesterase; experiment: Inhibition of human serum BChE at 100 uM using butyrylthiocholineiodide as substrate preincubated for 20 mins followed by substrate addition by Ellman's method relative to control; type: cell-free
[8] = Drug concentration in wild type C57BL6 mouse plasma at 2 mg/kg, ip thrice a week for 2 weeks observed after 4 hrs post last dose by HPLC/MS/MS analysis; conditions: in vivo
[9] = Drug concentration in wild type C57BL6 mouse brain at 2 mg/kg, ip thrice a week for 2 weeks observed after 4 hrs post last dose by HPLC/MS/MS analysis; conditions: in vivo
[10] = target: Beta-secretase 1 (Homo sapiens) (UniProt P56817); experiment: Inhibition of recombinant human BACE-1 at 5 uM using methoxycoumarin-Ser-Glu-Val-Asn-Leu-Asp-Ala-Glu-Phe-Lys-dinitrophenyl as substrate preincubated for 1 hr followed by substrate addition and measured after 15 mins by fluorescence based assay relative to control; conditions: time 75.0 min

Sequence of Acetylcholinesterase (P22303 whole entry): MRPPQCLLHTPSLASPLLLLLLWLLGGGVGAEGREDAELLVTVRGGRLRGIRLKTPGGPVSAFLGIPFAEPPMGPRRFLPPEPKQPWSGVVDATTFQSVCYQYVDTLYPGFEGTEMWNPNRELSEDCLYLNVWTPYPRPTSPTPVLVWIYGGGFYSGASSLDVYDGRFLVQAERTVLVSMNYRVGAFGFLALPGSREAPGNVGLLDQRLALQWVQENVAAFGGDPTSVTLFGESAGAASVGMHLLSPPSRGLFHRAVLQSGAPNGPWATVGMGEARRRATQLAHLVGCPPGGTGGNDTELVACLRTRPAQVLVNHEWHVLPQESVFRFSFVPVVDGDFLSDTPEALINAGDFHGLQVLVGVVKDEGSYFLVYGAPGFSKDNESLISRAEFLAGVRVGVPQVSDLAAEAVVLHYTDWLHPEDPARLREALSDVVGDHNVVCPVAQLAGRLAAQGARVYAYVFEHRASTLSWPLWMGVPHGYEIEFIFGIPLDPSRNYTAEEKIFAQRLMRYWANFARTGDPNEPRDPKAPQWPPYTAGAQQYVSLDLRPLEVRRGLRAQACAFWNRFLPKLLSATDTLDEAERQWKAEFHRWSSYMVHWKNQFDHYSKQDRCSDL
T1 sequence (P06276 whole entry): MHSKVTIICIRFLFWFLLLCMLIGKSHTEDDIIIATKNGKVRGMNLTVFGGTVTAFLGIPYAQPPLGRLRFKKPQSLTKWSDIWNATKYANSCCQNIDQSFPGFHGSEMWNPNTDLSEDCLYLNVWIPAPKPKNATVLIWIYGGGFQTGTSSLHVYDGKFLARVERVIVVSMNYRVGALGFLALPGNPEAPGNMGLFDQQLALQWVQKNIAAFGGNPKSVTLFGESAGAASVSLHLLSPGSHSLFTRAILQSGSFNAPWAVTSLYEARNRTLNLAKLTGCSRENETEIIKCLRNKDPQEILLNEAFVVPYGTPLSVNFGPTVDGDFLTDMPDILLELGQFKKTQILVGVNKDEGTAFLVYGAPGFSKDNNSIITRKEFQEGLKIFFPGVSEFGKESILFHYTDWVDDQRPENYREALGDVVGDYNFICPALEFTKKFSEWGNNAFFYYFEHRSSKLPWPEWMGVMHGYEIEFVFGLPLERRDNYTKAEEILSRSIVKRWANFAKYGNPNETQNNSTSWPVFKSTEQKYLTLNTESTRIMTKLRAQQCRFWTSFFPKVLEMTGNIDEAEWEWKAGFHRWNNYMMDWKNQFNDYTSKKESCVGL
Sequence of Beta-secretase 1 (Homo sapiens) (P56817 whole entry): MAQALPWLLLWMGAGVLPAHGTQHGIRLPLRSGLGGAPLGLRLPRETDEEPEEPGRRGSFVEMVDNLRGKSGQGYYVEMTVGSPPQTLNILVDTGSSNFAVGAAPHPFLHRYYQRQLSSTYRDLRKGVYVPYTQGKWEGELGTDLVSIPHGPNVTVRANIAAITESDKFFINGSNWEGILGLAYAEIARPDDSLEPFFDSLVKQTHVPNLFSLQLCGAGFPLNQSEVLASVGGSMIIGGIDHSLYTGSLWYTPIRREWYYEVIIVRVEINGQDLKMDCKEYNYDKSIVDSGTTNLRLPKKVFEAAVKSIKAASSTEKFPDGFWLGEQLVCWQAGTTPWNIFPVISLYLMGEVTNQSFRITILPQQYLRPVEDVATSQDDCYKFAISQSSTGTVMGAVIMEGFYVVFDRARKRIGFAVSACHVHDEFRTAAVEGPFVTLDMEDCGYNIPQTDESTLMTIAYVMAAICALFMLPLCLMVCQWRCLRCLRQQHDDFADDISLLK
Sequence of Acetylcholinesterase (Electrophorus electricus) (O42275 24-633 limits assumed): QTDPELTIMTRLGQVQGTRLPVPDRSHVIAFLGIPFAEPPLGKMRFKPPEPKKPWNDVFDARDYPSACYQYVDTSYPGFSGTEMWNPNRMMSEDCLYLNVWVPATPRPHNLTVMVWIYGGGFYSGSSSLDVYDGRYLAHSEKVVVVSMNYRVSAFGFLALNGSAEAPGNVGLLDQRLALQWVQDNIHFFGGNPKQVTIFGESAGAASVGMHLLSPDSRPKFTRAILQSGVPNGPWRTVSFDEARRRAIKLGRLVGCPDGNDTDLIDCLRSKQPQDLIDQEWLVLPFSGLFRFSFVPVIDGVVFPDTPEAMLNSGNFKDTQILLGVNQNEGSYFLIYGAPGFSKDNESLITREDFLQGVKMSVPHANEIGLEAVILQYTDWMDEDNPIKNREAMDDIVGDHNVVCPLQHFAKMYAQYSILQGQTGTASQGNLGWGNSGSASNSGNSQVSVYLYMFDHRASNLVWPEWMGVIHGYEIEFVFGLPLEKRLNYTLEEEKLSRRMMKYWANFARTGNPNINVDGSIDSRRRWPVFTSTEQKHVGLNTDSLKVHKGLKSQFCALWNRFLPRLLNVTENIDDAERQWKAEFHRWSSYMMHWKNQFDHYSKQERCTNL

Structure (SMILES): COc1cc(CNC(=O)CCCCCCCCNc2c3c(nc4cc(Cl)ccc24)CC2C=C(C)CC3C2)ccc1O (stereo unspecified)
- inhibition [1]: 23.7%
- IC50 [2]: 64600 nM
- Ratio IC50 [3]: 12.3
- IC50 (Cholinesterase [4]): 36.1 nM
- Papp [5]: 21.8 ×10⁻⁶ cm/s
- IC50 (Acetylcholinesterase): 2.94 nM

Structure (SMILES): COc1cc(CNC(=O)CCCCCNc2c3c(nc4cc(Cl)ccc24)CC2C=C(C)CC3C2)ccc1O (stereo unspecified)
- inhibition [1]: 34.3%
- IC50 [2]: 62600 nM
- Ratio IC50 [3]: 16.1
- IC50 (Cholinesterase [4]): 70 nM
- Papp [5]: 14.9 ×10⁻⁶ cm/s
- IC50 (Acetylcholinesterase): 4.35 nM

Structure (SMILES): COc1cc(CNC(=O)CCCC/C=C/CNc2c3c(nc4cc(Cl)ccc24)CC2C=C(C)CC3C2)ccc1O (stereo unspecified)
- inhibition [1]: inactive
- IC50 [2]: 31700 nM
- Ratio IC50 [3]: 17.7
- IC50 (Cholinesterase [4]): 78.1 nM
- Papp [5]: 16.8 ×10⁻⁶ cm/s
- IC50 (Acetylcholinesterase): 4.41 nM

Structure (SMILES): COc1cc(CNC(=O)c2ccc(CNc3c4c(nc5cc(Cl)ccc35)CC3C=C(C)CC4C3)cc2)ccc1O (stereo unspecified)
- inhibition [1]: inactive
- IC50 [2]: 71400 nM
- Ratio IC50 [3]: 11.6
- IC50 (Cholinesterase [4]): 290 nM
- Papp [5]: 14.3 ×10⁻⁶ cm/s
- IC50 (Acetylcholinesterase): 24.9 nM

Structure (SMILES): COc1cc(CNC(=O)CCCC/C=C/C(C)C)ccc1O [CAPSAICIN]
- inhibition [1]: inactive
- IC50 [2]: 50300 nM
- Activity [6]: 11%
- Papp [5]: 10.3 ×10⁻⁶ cm/s
- inhibition (Cholinesterase [7]): 20%
- IC50 (Acetylcholinesterase): > 200000 nM

Structure (SMILES): COc1cc(CNC(=O)CCCCNc2c3c(nc4cc(Cl)ccc24)CC2C=C(C)CC3C2)ccc1O (stereo unspecified)
- inhibition [1]: 55.6%
- IC50 [2]: 68500 nM
- Ratio IC50 [3]: 9.5
- IC50 (Cholinesterase [4]): 52.2 nM
- Papp [5]: 11.5 ×10⁻⁶ cm/s
- IC50 (Acetylcholinesterase): 5.48 nM

Structure (SMILES): COc1cc2c(cc1OC)C(=O)C(CC1CCN(Cc3ccccc3)CC1)C2 (stereo unspecified) [DONEPEZIL]
- concentration at 336 h [8]: 6460 ng/mL
- concentration at 336 h [9]: 6130 ng/g

Structure (SMILES): COc1cc(CNC(=O)CCCCCCCNc2c3c(nc4cc(Cl)ccc24)CC2C=C(C)CC3C2)ccc1O (stereo unspecified)
- inhibition [1]: 3.6%
- IC50 [2]: 70800 nM
- Ratio IC50 [3]: 26.7
- IC50 (Cholinesterase [4]): 51.8 nM
- Papp [5]: 20.1 ×10⁻⁶ cm/s
- IC50 (Acetylcholinesterase): 1.94 nM

Structure (SMILES): CC1=CC2Cc3nc4cc(Cl)ccc4c(N)c3C(C1)C2 (stereo unspecified)
- inhibition [10]: 14%

Structure (SMILES): COc1cc(CNC(=O)CCCC/C=C/CCCNc2c3c(nc4cc(Cl)ccc24)CC2C=C(C)CC3C2)ccc1O (stereo unspecified)
- inhibition [1]: 21.6%
- IC50 [2]: 54600 nM
- Ratio IC50 [3]: 9.4
- IC50 (Cholinesterase [4]): 53.1 nM
- Papp [5]: 22.3 ×10⁻⁶ cm/s
- IC50 (Acetylcholinesterase): 5.64 nM
